Tests used:
[1] = tested on: HCT-116; assay: Cytotoxicity against human HCT116 cells assessed as growth inhibition after 72 hrs by MTT assay; type: functional, cell-based; settings: HCT-116, 72 h
Method in brief: (§1)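 Cells exposed to compound for 72 h, then MTT added. Formazan crystals dissolved in DMSO and absorbance read at 570 nm. Run in triplicate in three independent experiments. IC₅₀ (50% cell growth inhibition) derived by dose-effect analysis.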

[2] = biological target: RAC-alpha serine/threonine-protein kinase (Homo sapiens, UniProt P31749); assay: Inhibition of AKT1 (unknown origin) using ATP/eNOS as substrate incubated for 5 mins prior to substrate addition measured after 30 mins by fluorescence polarization assay
Chain of RAC-alpha serine/threonine-protein kinase (P31749 whole entry): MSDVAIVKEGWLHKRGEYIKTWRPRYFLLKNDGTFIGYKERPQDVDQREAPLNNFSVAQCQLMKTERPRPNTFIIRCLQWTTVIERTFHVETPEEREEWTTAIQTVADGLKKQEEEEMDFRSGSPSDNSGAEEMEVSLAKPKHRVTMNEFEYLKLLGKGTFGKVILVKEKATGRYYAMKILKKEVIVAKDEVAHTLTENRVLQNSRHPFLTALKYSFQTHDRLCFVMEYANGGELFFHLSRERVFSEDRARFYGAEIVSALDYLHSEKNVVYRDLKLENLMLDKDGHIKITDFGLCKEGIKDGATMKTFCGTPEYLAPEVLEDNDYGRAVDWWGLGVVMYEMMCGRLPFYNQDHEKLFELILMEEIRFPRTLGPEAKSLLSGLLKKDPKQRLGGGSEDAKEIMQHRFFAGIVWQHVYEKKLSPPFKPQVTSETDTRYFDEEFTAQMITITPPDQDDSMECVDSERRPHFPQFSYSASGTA

[3] = tested on: OVCAR-8; assay: Cytotoxicity against human OVCAR8 cells assessed as growth inhibition after 72 hrs by MTT assay; type: functional, cell-based; settings: OVCAR-8, 72 h; method in brief: as §1

Structure (SMILES)	IC50 [2] [nM]	IC50 [1] [µM]	IC50 [3] [µM]
NCC1(c2ccc(Cl)c(Cl)c2)CCN(c2cc(N)ncn2)CC1	4320	19.8	–
Nc1ncnc(N2CCN(C(=O)C(N)Cc3ccc(Cl)cc3)CC2)c1Br (racemic)	7.7	5.15	22.7
Nc1ncnc(N2CCN(C(=O)C(N)Cc3ccccc3)CC2)c1Br (racemic)	432	6.19	–

The remaining compounds from weak to strong by IC50 [2], led by results:

IC50 [2] [nM]	Structure (SMILES)	IC50 [1] [µM]	IC50 [3] [µM]
1830	CNc1cc(N2CCC(CN)(c3ccc(Cl)c(Cl)c3)CC2)ncn1	16.7	–
1830	Nc1ncnc(N2CCN(C(=O)[C@@H](N)Cc3ccccc3)CC2)c1Cl	28.7	–
17	Nc1ncnc(N2CCN(C(=O)C(N)Cc3ccc(Cl)cc3)CC2)c1Cl (racemic)	4.36	26.1
